# According to publication PMC4883002 (Environmental science & technology, 2016):
# Where a name gives a salt, the structure may show the parent alone.
# Assays:
# [1] = target: human serum albumin (HSA) Site I (Homo sapiens, UniProt P02768); test: Displacement of the Site I-selective fluorescent probe DNSA from HSA; type: binding; conditions: for Site I binding (DNSA displacement), result in words: 10 µM HSA, 20 µM DNSA, pH 7.4, 25°C, numeric EC50 values only in Figures 4-6; for fluorescence of the site I probe, DNSA: at higher concentrations of ligand
# Sequence of human serum albumin (HSA) Site I (P02768 25-609): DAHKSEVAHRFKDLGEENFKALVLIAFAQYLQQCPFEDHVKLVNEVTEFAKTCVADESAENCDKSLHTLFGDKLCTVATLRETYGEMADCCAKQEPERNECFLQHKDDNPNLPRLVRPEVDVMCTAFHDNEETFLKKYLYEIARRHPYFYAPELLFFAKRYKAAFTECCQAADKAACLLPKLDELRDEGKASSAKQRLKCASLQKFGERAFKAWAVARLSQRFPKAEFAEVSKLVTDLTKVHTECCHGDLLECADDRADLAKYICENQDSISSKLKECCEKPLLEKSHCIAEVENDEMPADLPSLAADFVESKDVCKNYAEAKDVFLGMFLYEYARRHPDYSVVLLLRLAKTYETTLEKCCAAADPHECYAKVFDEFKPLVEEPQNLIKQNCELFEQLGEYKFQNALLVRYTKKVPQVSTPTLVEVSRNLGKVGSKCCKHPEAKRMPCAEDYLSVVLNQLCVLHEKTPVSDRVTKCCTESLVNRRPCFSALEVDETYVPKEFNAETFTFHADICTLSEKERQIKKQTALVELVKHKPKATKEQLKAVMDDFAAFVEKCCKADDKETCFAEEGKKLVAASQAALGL
# In short: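 Fatty acid- and globulin-free HSA in 0.1 M potassium phosphate, pH 7.4, with DNSA probe and increasing ligand concentrations (DMSO stocks; final DMSO <0.8% v/v; DMSO-only controls). Fluorescence read after 5 min at 25°C, ex 350/em 460 nm. Triplicates, each averaging six readings, as % of control.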
# HSA [2] = conditions: cited from earlier work
# HSA [3] = conditions: cited from earlier work; remark: listed apart in the source
# human serum albumin = conditions: HSA binding, previously published; cited from earlier work
SMILES,"Site I binding (DNSA displacement), result in words [1]",binding to Site II (HSA [2]),binding to Sudlow Site I (HSA [2]),other results
Oc1ccc(-c2ccc(Cl)cc2)cc1 [4’-OH-PCB 3],significant binding,–,–,–
Oc1ccc(-c2cc(Cl)ccc2Cl)cc1 [4’-OH-PCB 9],no significant binding,–,–,–
O=S(=O)(O)Oc1ccc(-c2ccc(Cl)cc2)cc1 [4’-PCB 3 sulfate],significant binding,–,–,–
O=S(=O)(O)Oc1ccc(-c2ccc(Cl)c(Cl)c2)cc1 [4’-PCB 12 sulfate],no significant binding,–,–,–
O=S(=O)(O)Oc1ccc(-c2ccc(Cl)c(Cl)c2)c(Cl)c1 [4’-PCB 33 sulfate],–,–,–,"fluorescence of the site I probe, DNSA [1]: increased"
O=S(=O)(O)Oc1ccc(-c2ccc(Cl)c(Cl)c2)cc1Cl [4’-PCB 35 sulfate],lack of interaction,–,–,"fluorescence of the site I probe, DNSA [1]: increased"
Clc1ccc(-c2cc(Cl)c(Cl)cc2Cl)cc1Cl [PCB 118],–,no binding,bound with high affinity,–
Clc1cc(Cl)c(-c2cc(Cl)c(Cl)cc2Cl)cc1Cl [PCB 153],–,no binding,bound with high affinity,"HSA binding site (HSA [3]): bound to a single site of HSA, Sudlow Site II"
Clc1ccc(-c2cc(Cl)c(Cl)c(Cl)c2)cc1Cl [compound 126],–,no binding,bound with high affinity,–
O=C(O)c1ccccc1Nc1cccc(C(F)(F)F)c1 [flufenamic acid],–,–,–,Ka (human serum albumin): 156000 M⁻¹
